Paper PMC9929523 (International Journal for Parasitology: Drugs and Drug …, 2023)
“And” between values parts separate entries of the source, which are not always exact repeats. Identical values can stand only once. Like-named read-outs stand apart in the source and are kept apart here.

How the values were obtained:
S. mansoni = conditions: meta-analysis, S. mansoni infections; ref Zwang and Olliaro, 2014; cited from earlier work
S. haematobium = conditions: meta-analysis, S. haematobium infections; ref Zwang and Olliaro, 2014; cited from earlier work
schistosomiasis = conditions: sub-Saharan Africa; ref Doenhoff et al., 2009; cited from earlier work
[1] = ref Daneshmend and Homeida, 1987, cited from earlier work
[2] = Tissue distribution in wild-type C57Bl/6J mice; format: in vivo, mouse; conditions: 4-h time point, 100 mg/kg oral dose
[3] = Hepatic microsomal stability; format: in vitro ADME; conditions: mouse, liver microsomes, pH 7.4, intrinsic clearance, 1 μM OXA, 0.2 mg protein per ml
In short: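 Test compound (1 μM) incubated with mouse hepatic microsomes at 1, 0.5 and 0.2 mg/mL in 100 mM potassium phosphate, pH 7.4. Samples filtered and analysed by LC-MS/MS. Log-transformed data gave half-life. CLint (μl/min/mg) = ln2 × incubation volume / (half-life × mg protein). Unbound CLint came from the y-intercept of microsomal concentration vs 1/CLint.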

P-gp efflux transporter = experiment: Tissue distribution in P-gp knockout mice; format: in vivo, mouse; conditions: wild-type vs P-gp knockout mice, 4 h after 100 mg/kg oral dose
[4] = Estimation of human hepatic inlet; format: in vivo
Schistosoma mansoni = experiment: S. mansoni killing in vitro; format: cell-based
In short: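 Hamster-derived adult male worms, 10 per well, in DMEM with 10% heat-inactivated FBS and antibiotic/antimycotic. Dosed within 2–4 h of harvest from 100X DMSO spikes: 0–143 μM, triplicate, 45 min at 37 °C, 5% CO2. Second set used 143 μM or DMSO for 15, 30 or 45 min. Worms washed thrice and cultured 14 days, medium changed every other day. Daily survival scored by motility, shedding, opacity and tegument blebbing; Kaplan-Meier curves.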

[5] = Blood to plasma ratio, Rb; format: in vitro ADME; conditions: female, C57Bl/6J, mouse, fresh heparinized whole blood and fresh plasma
In short: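 Heparinized whole blood from female C57Bl/6J mice and matching fresh plasma were each spiked from a 10 mM DMSO stock to a final 5 μM and held 30 min at 37 °C. Samples were spun at 8000×g for 3 min, extracted into ACN/MeOH with diclofenac internal standard, and measured by LC-MS/MS. Rb = concentration in directly spiked plasma / concentration in plasma from spiked blood.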

Formulation solubility = format: physicochemical
In short: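 The aim was an oral dosing vehicle. Co-solvent solutions (polyethylene glycol or ethanol) were checked for precipitation by diluting 1:10 into saline. A 10 mg/ml solution was prepared in 100 mM acetate buffer, pH 4.5.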

[6] = Clinical human OXA pharmacokinetics; format: in vivo; conditions: 40 mg/kg dose, assuming dose proportionality
Mouse pharmacokinetics = format: in vivo
[7] = Estimation of mouse hepatic inlet
[8] = patients n = 9, single oral dose 1000 mg
[9] = female, C57Bl/6J, mouse, plasma, iv, 3 mg/kg
[10] = female, C57Bl/6J, mouse, plasma, po, 100 mg/kg, pH 4.5
[11] = 100 mg/kg PO acetate buffer, WinNonlin one-compartment model
[12] = 100 mg/kg PO acetate buffer, method of residuals

O=C(C1CCCCC1)N1CC(=O)N2CCc3ccccc3C2C1 (stereo not drawn) [praziquantel]
cure rate (S. mansoni): 76.7%
cure rate (S. haematobium): 77.1%
cure rates (schistosomiasis): 60–90%

CC(C)NCC1CCc2cc(CO)c([N+](=O)[O-])cc2N1 (stereo not drawn) [OXA, oxamniquine]
peak plasma concentrations ([1]; human, approximately 20 mg/kg oral dose): 4 to 7 µM
AUC(0-∞) [1, 8]: 20.2 ± 4.9 µM·h
Cmax [1, 8]: 4.5 ± 0.9 µM
T1/2 [1, 8]: 151 ± 23 min
Tmax [1, 8]: 103 ± 12 min
bile concentration relative to liver tissue [2]: 15 fold
microsomal CLint at 1 μM [3]: 196 µL/min/mg
impact of efflux transporter P-gp on tissue distribution (P-gp efflux transporter): no indication that the efflux transporter P-gp impacts tissue distribution
rate of absorption in the human intestine [4]: approximately 2.5 % per minute
worm killing at lower concentrations (Schistosoma mansoni; 35.75 μM and 14.3 μM, 45 min exposure, 14 days): minimal worm killing
worm survival (Schistosoma mansoni; 71.5 μM, 45 min exposure, 14 days): significantly reduced
worm survival (Schistosoma mansoni; 143 μM, 45 min exposure, 14 days): significantly reduced
worm killing (Schistosoma mansoni; 143 μM, 45 min exposure, adult male worms, 14 days): 90%
efficacy of worm killing with shorter exposure times (Schistosoma mansoni; 143 μM, exposure 15 and 30 min): maintained
blood plasma ratio at 30 min, 5 μM [5]: 1.6
solubility dependence on pH (Formulation solubility): increases at low pH
stable solution concentration (Formulation solubility; 100 mM acetate buffer, pH 4.5): 10 mg/mL
expected maximal plasma levels [6]: 9 to 14 µM
Cl clearance (Mouse pharmacokinetics; 100 mg/kg PO, 100 mM acetate buffer pH 4.5): 159 ± 3 mL/min/kg
AUC(0-inf) (Mouse pharmacokinetics; [9]): 1.1 µM·h
Cmax (Mouse pharmacokinetics; [9]): 2.2 ± 0.1 µM
Tmax (Mouse pharmacokinetics; [9]): 5 min
clearance (Mouse pharmacokinetics; [9]): 157 ± 3 mL/min/kg
half-life (Mouse pharmacokinetics; [9]): 51 ± 6 min
AUC(0-inf) (Mouse pharmacokinetics; [10]): 26.1 ± 1.7 µM·h
CL/F (Mouse pharmacokinetics; [10]): 230 ± 14 mL/min/kg
Cmax (Mouse pharmacokinetics; [10]): 11.8 ± 1.6 µM
Tmax (Mouse pharmacokinetics; [10]): 50 min
bioavailability (Mouse pharmacokinetics; [10]): 69.5 ± 5.3%
half-life (Mouse pharmacokinetics; [10]): 58 ± 6 min
Inlet Concentration (portal) [7, 11]: 118 µM and 118 ± 10 µM
ka absorption rate constant [7, 11]: 0.043 min⁻¹
Inlet Concentration (portal) [7, 12]: 132 µM and 132 ± 11 µM
ka absorption rate constant [7, 12]: 0.049 min⁻¹
k el ([7]; C57Bl/6J, mouse, in vivo, po, 100 mg/kg, ke elimination rate constant, 100 mg/kg PO acetate buffer, method of residuals): 0.0002 s⁻¹
fraction orally absorbed (Fa x Fg) ([7]; mouse, true value could range between 0.7 and 1): 0.7
